# Experimental data published in ChEMBL document CHEMBL1123730, “Synthesis and pharmacological evaluation of a new class of 2-(2-aminothiazol-4-yl)-2-hydrazonoacetamido cephalosporins” (J Med Chem, 1987).
# Columns and labels:
# [1] = Distribution (50 mg/kg) was determined in kidney 120 min after intramuscular administration; format: ADME, organism-based; settings: im, read-out: Tissue distribution
# Procedure, shortened: (§1)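 Wistar rats (200-250 g, groups of five) given 50 mg/kg in sterile water iv or im; killed at set times, lung, liver and kidney homogenized in 0.1 M pH 7.3 phosphate buffer (tissue:buffer 1:5). Drug assayed by agar diffusion on Nutrient Agar with E. coli ATCC 10536 (37 °C, 18 h); standards in phosphate buffer; detection limit 0.5 μg/mL; mean ± SEM.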
# [2] = Distribution (50 mg/kg) was determined in kidney 120 min after intravenous administration; format: ADME, organism-based; settings: in vivo, 2 h; procedure, shortened: as §1
# [3] = Distribution (50 mg/kg) was determined in kidney 15 min after intramuscular administration; format: ADME, organism-based; settings: im, read-out: Tissue distribution; procedure, shortened: as §1
# [4] = Distribution (50 mg/kg) was determined in kidney 30 min after intramuscular administration; format: ADME, organism-based; settings: im, read-out: Tissue distribution; procedure, shortened: as §1
# [5] = Distribution (50 mg/kg) was determined in kidney 30 min after intravenous administration; format: ADME, organism-based; settings: read-out: Tissue distribution; procedure, shortened: as §1
# [6] = Distribution (50 mg/kg) was determined in kidney 5 min after intramuscular administration; format: ADME, organism-based; settings: im, read-out: Tissue distribution; procedure, shortened: as §1
# [7] = Distribution (50 mg/kg) was determined in kidney 5 min after intravenous administration; format: ADME, organism-based; settings: read-out: Tissue distribution; procedure, shortened: as §1
# [8] = Distribution (50 mg/kg) was determined in kidney 60 min after intramuscular administration; format: ADME, organism-based; settings: im, read-out: Tissue distribution; procedure, shortened: as §1
# [9] = Distribution (50 mg/kg) was determined in liver 120 min after intramuscular administration; format: ADME, organism-based; settings: im, read-out: Tissue distribution; procedure, shortened: as §1
# [10] = Distribution (50 mg/kg) was determined in liver 15 min after intramuscular administration; format: ADME, organism-based; settings: im, read-out: Tissue distribution; procedure, shortened: as §1
# [11] = Distribution (50 mg/kg) was determined in liver 30 min after intravenous administration; format: ADME, organism-based; settings: read-out: Tissue distribution; procedure, shortened: as §1
# [12] = Distribution (50 mg/kg) was determined in liver 5 min after intramuscular administration; format: ADME, organism-based; settings: in vivo, im; procedure, shortened: as §1
# [13] = Distribution (50 mg/kg) was determined in liver 5 min after intravenous administration; format: ADME, organism-based; settings: read-out: Tissue distribution; procedure, shortened: as §1
# [14] = Distribution (50 mg/kg) was determined in liver 60 min after intramuscular administration; format: ADME, organism-based; settings: im, read-out: Tissue distribution; procedure, shortened: as §1
# [15] = Distribution (50 mg/kg) was determined in liver 60 min after intravenous administration; format: ADME, organism-based; settings: read-out: Tissue distribution; procedure, shortened: as §1
# [16] = Distribution (50 mg/kg) was determined in lung 120 min after intramuscular administration; format: ADME, organism-based; settings: im, read-out: Tissue distribution; procedure, shortened: as §1
# [17] = Distribution (50 mg/kg) was determined in lung 120 min after intravenous administration; format: ADME, organism-based; settings: in vivo, 2 h; procedure, shortened: as §1
# [18] = Distribution (50 mg/kg) was determined in lung 15 min after intramuscular administration; format: ADME, organism-based; settings: im, read-out: Tissue distribution; procedure, shortened: as §1
# [19] = Distribution (50 mg/kg) was determined in lung 15 min after intravenous administration; format: ADME, organism-based; settings: read-out: Tissue distribution; procedure, shortened: as §1
# [20] = Distribution (50 mg/kg) was determined in lung 5 min after intravenous administration; format: ADME, organism-based; settings: read-out: Tissue distribution; procedure, shortened: as §1
# [21] = Distribution (50 mg/kg) was determined in lung 60 min after intramuscular administration; format: ADME, organism-based; settings: im, read-out: Tissue distribution; procedure, shortened: as §1
# [22] = Serum level was determined at 15 min after an intravenous administration of 50 mg/kg in rats; format: ADME, organism-based; parameters: dose 50 mg/kg, route intravenous; settings: rat, read-out: Serum level
# Procedure, shortened: (§2)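 Dose 50 mg/kg in sterile water, iv or im, to Wistar rats 200-250 g, five per time point; killed at set intervals, blood centrifuged for serum. Antibiotic measured by agar diffusion on Nutrient Agar with E. coli ATCC 10536 (37 °C, 18 h), standards diluted in serum; detection limit 1 μg/mL. Mean ± SEM of five rats.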
# [23] = Serum level was determined at 15 min after intramuscular administration of 50 mg/kg in rats; format: ADME, organism-based; parameters: dose 50 mg/kg, route intramuscular; settings: rat, im, read-out: Serum level; procedure, shortened: as §2
# [24] = Serum level was determined at 240 min after an intravenous administration of 50 mg/kg in rats; format: ADME, organism-based; parameters: dose 50 mg/kg, route intravenous; settings: rat, read-out: Serum level; procedure, shortened: as §2
# [25] = Serum level was determined at 240 min after intramuscular administration of 50 mg/kg in rats; format: ADME, organism-based; parameters: dose 50 mg/kg, route intramuscular; settings: rat, im, read-out: Serum level; procedure, shortened: as §2
# [26] = Serum level was determined at 30 min after intramuscular administration of 50 mg/kg in rats; format: ADME, organism-based; parameters: dose 50 mg/kg, route intramuscular; settings: rat, im, read-out: Serum level; procedure, shortened: as §2
# [27] = Serum level was determined at 30 min after an intravenous administration of 50 mg/kg in rats; format: ADME, organism-based; parameters: dose 50 mg/kg, route intravenous; settings: rat, read-out: Serum level; procedure, shortened: as §2
# [28] = Serum level was determined at 5 min after an intravenous administration of 50 mg/kg in rats; format: ADME, organism-based; parameters: dose 50 mg/kg, route intravenous; settings: rat, read-out: Serum level; procedure, shortened: as §2
# [29] = Serum level was determined at 5 min after intramuscular administration of 50 mg/kg in rats; format: ADME, organism-based; parameters: dose 50 mg/kg, route intramuscular; settings: rat, im, read-out: Serum level; procedure, shortened: as §2
# [30] = Serum level was determined at 60 min after intramuscular administration of 50 mg/kg in rats; format: ADME, organism-based; parameters: dose 50 mg/kg, route intramuscular; settings: rat, im, read-out: Serum level; procedure, shortened: as §2
# [31] = Serum level was determined at 60 min after an intravenous administration of 50 mg/kg in rats; format: ADME, organism-based; parameters: dose 50 mg/kg, route intravenous; settings: rat, read-out: Serum level; procedure, shortened: as §2
# [32] = Half-life administered, intravenously; format: ADME, organism-based; settings: in vivo, iv
# Procedure, shortened: (§3)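 Wistar rats (200-250 g, groups of five) given 50 mg/kg in sterile water iv or im; killed at 5-360 min, serum separated. Levels by agar diffusion bioassay, E. coli ATCC 10536 test organism, 37 °C 18 h, standards in serum (detection limit 1 μg/mL); elimination half-life derived from serum time course.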
# Alcaligenes = test: Geometrical average of minimum inhibitory concentration was determined in isosensitest broth against Alcaligenes; format: functional
# Escherichia coli [33] = test: Geometrical average of minimum bactericidal concentration was determined in isosensitest broth against Escherichia coli; format: functional
# Escherichia coli [34] = test: In vivo protective dose was determined in infected swiss mice (120/strain) infected ip with Escherichia coli ISM with an inoculum size-0.5 mL of 10 E6 CFU/mL of suspension. Activity in range of 0.90-2.34; format: functional
# Enterobacter = test: Geometrical average of minimum inhibitory concentration was determined in isosensitest broth against Enterobacter; format: functional
# Klebsiella pneumoniae = test: Minimum inhibitory concentration against Klebsiella pneumoniae 102; format: functional
# Pseudomonas = test: Geometrical average of minimum inhibitory concentration was determined in isosensitest broth against Pseudomonas; format: functional
# Proteus = test: Geometrical average of minimum bactericidal concentration was determined in isosensitest broth against Proteus; format: functional, Proteus sp.
# Sarcina = test: Geometrical average of minimum bactericidal concentration was determined in isosensitest broth against Sarcina; format: functional
# Salmonella = test: Geometrical average of minimum bactericidal concentration was determined in isosensitest broth against Salmonella; format: functional
# Salmonella typhimurium [35] = test: In vivo protective dose was determined in infected swiss mice (120/strain) infected ip with Salmonella Typhimurium T.O. with an inoculum size-0.5 mL of 10 E6 CFU/mL of suspension. Activity in range of 5.47-15.81; format: functional, Salmonella enterica subsp. enterica serovar Typhimurium; settings: Salmonella enterica
# Streptococcus = test: Geometrical average of minimum bactericidal concentration was determined in isosensitest broth against Streptococcus; format: functional
# Staphylococcus aureus = test: Geometrical average of minimum inhibitory concentration was determined in isosensitest broth against Staphylococcus (P); format: functional
# Serratia = test: Geometrical average of minimum inhibitory concentration was determined in isosensitest broth against Serratia; format: functional
# Staphylococcus = test: Geometrical average of minimum bactericidal concentration was determined in isosensitest broth against Staphylococcus (P); format: functional
# [36] = Geometrical average of minimum inhibitory concentration was determined in isosensitest broth against gram-positive strains.; format: functional
# [37] = Half-life administered, intramuscularly; format: ADME; settings: im; procedure, shortened: as §3
# Bacillus = test: Geometrical average of minimum inhibitory concentration was determined in isosensitest broth against Bacillus; format: functional
# Salmonella typhimurium [38] = test: Minimum inhibitory concentration against Salmonella Typhimurium T.O was determined; format: functional, Salmonella enterica subsp. enterica serovar Typhimurium; settings: Salmonella enterica
smiles,measurement,setting,value
Cn1nnnc1SCC1=C(C(=O)O)N2C(=O)[C@@H](NC(=O)/C(=N/N)c3csc(N)n3)[C@H]2SC1,concentration at 2 h,[1],10200 ng/g
same,Tissue distribution,[2],Undetectable
same,concentration at 0.25 h,[3],25100 ng/g
same,concentration at 0.5 h,[4],36200 ng/g
same,concentration at 0.5 h,[5],19600 ng/g
same,concentration at 5 min,[6],6420 ng/g
same,concentration at 5 min,[7],107000 ng/g
same,concentration at 1 h,[8],22900 ng/g
same,concentration at 2 h,[9],5270 ng/g
same,concentration at 0.25 h,[10],15400 ng/g
same,concentration at 0.5 h,[11],18800 ng/g
same,Tissue distribution,[12],Undetectable
same,concentration at 5 min,[13],43200 ng/g
same,concentration at 1 h,[14],15100 ng/g
same,concentration at 1 h,[15],9220 ng/g
same,concentration at 2 h,[16],≤ 5000 ng/g
same,Tissue distribution,[17],Undetectable
same,concentration at 0.25 h,[18],10700 ng/g
same,concentration at 0.25 h,[19],17500 ng/g
same,concentration at 5 min,[20],26400 ng/g
same,concentration at 1 h,[21],7660 ng/g
same,concentration at 0.25 h,[22],137 µg/mL
same,concentration at 0.25 h,[23],86.2 µg/mL
same,concentration at 4 h,[24],3650 ng/mL
same,concentration at 4 h,[25],10200 ng/mL
same,concentration at 0.5 h,[26],96.2 µg/mL
same,concentration at 0.5 h,[27],87.2 µg/mL
same,concentration at 5 min,[28],231 µg/mL
same,concentration at 5 min,[29],34600 ng/mL
same,concentration at 1 h,[30],64.4 µg/mL
same,concentration at 1 h,[31],52.5 µg/mL
same,half-life,[32],45 min
same,MIC,Alcaligenes,8.83 µg/mL
same,MBC,Escherichia coli [33],1.01 µg/mL
same,ED50,Escherichia coli [34],1.45 mg/kg
same,MIC,Enterobacter,1.96 µg/mL
same,MIC,Klebsiella pneumoniae,1.56 µg/mL
same,MIC,Pseudomonas,> 100 µg/mL
same,MBC,Proteus,2.45 µg/mL
same,MBC,Sarcina,2.21 µg/mL
same,MBC,Salmonella,1.79 µg/mL
same,ED50,Salmonella typhimurium [35],9.3 mg/kg
same,MBC,Streptococcus,70.7 µg/mL
same,MIC,Staphylococcus aureus,35.3 µg/mL
same,MIC,Serratia,1.75 µg/mL
same,MBC,Staphylococcus,50 µg/mL
same,MIC,[36],4.95 µg/mL
same,half-life,[37],69 min
same,MIC,Bacillus,42 µg/mL
same,MIC,Salmonella typhimurium [38],1.1 µg/mL
